Assay outcomes deposited in PubChem BioAssay by several laboratories.
HCV core dimer – HCV core protein dimerization inhibition; TR-FRET GST/Flag-core106 dimerization, 1536-well; inhibition, % at 5 µM; 300,000 tested, 0.33% active;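 active = inhibition above the mean of all tested compounds plus 3 SD, set per screening campaign, cut at about 45% in these data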
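Assay system: tagged HCV core106 pair (GST and Flag); medium: KF-containing HEPES buffer, pH 7.45, DTT, CHAPS, BSA; also added: Eu donor and XL665 acceptor anti-tag antibodies; dosing: 5 µM single dose; timing: compound-protein-antibody incubation 4 h at 22.5 °C; signal: TR-FRET 671 and 617 nm emission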
DNA FID counter-1 – fluorescent intercalator displacement, NS3 helicase counter-screen; 290,000 tested, 0.17% active; inhibition, % at 7.9 µM; DNA fluorescent intercalator displacement, fluorescence; in the data active = inhibition above about 37%;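 note: higher means more ethidium bromide displaced from hairpin DNA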
PABP polyA inh – blocks human PABP binding to poly(A) RNA; P11940; fluorescence polarization; inhibition, % at 35 µM; 290,000 tested, 1% active; AID 2014;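 note: calls also rest on retests at 20 µM and on dose response follow-up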
HCV NS3 hel inh – HCV NS3 helicase inhibition. inhibition, % at 10.9 µM. 290,000 tested, 0.56% active. NS3 helicase DNA unwinding, Cy5 molecular beacon fluorescence;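 active = inhibition above the mean of all tested compounds plus 3 SD, set per campaign, cut at about 35% in these data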
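Compound dosing – single dose, 10.9 µM nominal final, DMSO 0.8% final · System – NS3 helicase fragment of HCV · Buffer or medium – MOPS pH 6.5, MgCl2, DTT, Tween20, BSA · Signal – Cy5 beacon fluorescence read at start and 1 h · Also added – annealed dual-labelled DNA beacon duplex, ATP-started · Schedule – 1 h at 25 °C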
PABP1 MLLE inh – inhibitors of microRNA-mediated deadenylation, human PABP1 MLLE binding | P11940 | GST-MLLE / FITC-PAM2 fluorescence polarization | inhibition, % at 20 µM | 360,000 tested, 0.36% active | AID 588489; in the data active = inhibition above about 35%, passing the limit was not always enough
eIF4H inh – inhibitors of RNA binding by human eIF4H | Q15056 | inhibition, % at 35 µM | AID 2012 | eIF4H fluorescence polarization binding assay | 290,000 tested, 0.94% active;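 note: calls also rest on retests at 20 µM and on dose response follow-up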
NS3 helicase cf – confirmation of Hepatitis C virus NS3 helicase inhibitors. 1,600 tested, 31% active. inhibition, % at 10.9 µM. AID 1943. NS3 helicase DNA unwinding, Cy5 molecular beacon fluorescence. shares compounds with HCV NS3 hel inh;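 active = inhibition above the mean of all tested compounds plus 3 SD, cutoff set per campaign, cut at about 36% in these data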
DNA FID counter-2 – counter-screen for HCV NS3 helicase inhibitors: DNA intercalator displacement. shares compounds with HCV NS3 hel inh. DNA fluorescent intercalator displacement, fluorescence. inhibition, % at 7.9 µM. 1,600 tested, 4% active. AID 1945; in the data active = inhibition above about 37%;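 note: higher means more displacement of ethidium bromide from the DNA hairpin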
FID counter DR – DNA intercalator displacement in dose response; shares compounds with HCV NS3 hel inh; fluorescent intercalator displacement from DNA, fluorescence; IC50, µM; 120 tested, under 10 active; AID 2172
Hits are given with their value; – = inactive; ? = inconclusive; · = not tested or not shown; + = active, no number; ! = a repeat was not active. Sampled rows, rich in hits. Any-hit rate of the full collection: about 2%. Unless noted, the rule behind the calls is not given here.

SMILES | HCV core dimer | DNA FID counter-1 | PABP polyA inh | HCV NS3 hel inh | PABP1 MLLE inh | eIF4H inh | NS3 helicase cf | DNA FID counter-2 | others
Cc1ccccc1-n1c(C)cc(/C=C2/C(=O)NC(=O)N(Cc3ccco3)C2=O)c1C | – | – | 59 | 40 | – | ? | – | –
Cc1cc(/C=C2\C(=O)NC(=O)N(Cc3ccco3)C2=O)c(C)n1-c1ccc(C(=O)O)cc1 | – | – | – | – | – | – | · | ·
COC(=O)C1=C(c2ccc(F)cc2F)C[C@@H]2CC[C@H]1N2C(=O)NCCOc1ccccc1Cl | · | · | · | · | – | · | · | ·
CN1CCN(c2cccc3c2C(=O)c2ccccc2C3=O)CC1 | · | 60 | – | – | – | ? | · | ·
CCCCn1c(NS(=O)(=O)c2ccccc2)c(C(=O)OCC)c2nc3ccccc3nc21 | – | – | 64 | 37 | – | + | 58 | –
O=C1NCN(c2ccccc2)C12CCN(C(c1ccnc3ccccc13)c1nnnn1-c1ccc3c(c1)OCCO3)CC2 (stereo unspecified) | · | · | · | · | – | · | · | ·
O=C(O)CC1OCC=C2CN3CCC45C6=CC(=O)C(=O)C([N+](=O)[O-])=C6NC4C1C2CC35 (stereo unspecified) | – | – | – | – | – | – | – | –
O=C(N/N=C1/CN2CCC1CC2)c1cc2ccccc2cc1O | – | – | – | – | – | – | · | ·
O=C1NC(=O)N(Cc2ccccc2)C(=O)/C1=C\C=C\c1ccco1 | – | – | – | 42 | – | ? | – | –
CCCC(=O)NC(Oc1ccc(C(C)=O)cc1)C(Cl)(Cl)Cl (stereo unspecified) | – | – | – | – | – | – | · | ·
O=C1NC(=O)N(c2ccccc2)C(=O)/C1=C\c1ccc([N+](=O)[O-])o1 | – | – | 57 | – | · | 78 | · | ·
C[C@]12CCC3C(CC[C@H]4C[C@H](O)CC[C@]34C)C1C[C@@H](CCCCl)[C@@H]2O (stereo partly specified) | · | · | · | · | – | · | · | ·
CN1C(=O)C(O)N=C(c2ccccc2)c2ccccc21 (stereo unspecified) | – | – | – | – | – | – | · | ·
Cc1ccc(N2C(=O)NC(=O)/C(=C/c3ccc(-c4ccc(C(=O)O)c(Cl)c4)o3)C2=O)cc1 | – | – | – | 39 | – | ? | 36 | –
CC12CCC3C(CCC4CC(=O)C(C(O)C(F)(F)F)CC43C)C1CCC2O (stereo unspecified) | · | · | · | · | – | · | · | ·
O=C(O)Cn1cc(C=C2C(=O)NC(=O)NC2=O)c2ccccc21 | – | – | 65 | – | – | ? | · | ·
COc1ccc(OC)c(N2C(=O)/C(=C/c3ccco3)C(=O)NC2=S)c1 | 83 | – | 68 | 44 | · | 63 | 104 | 62
CC(=O)c1ccc2c(c1)C1C(Cl)C(Sc3ccccc3[N+](=O)[O-])CC1C(c1ccccc1)N2 (stereo unspecified) | 66 | – | – | – | – | – | · | ·
Cn1cccc1/C=C1\C(=O)NC(=O)N(Cc2ccco2)C1=O | · | – | – | – | – | – | · | ·
CCN(CC)CCOC(=O)C(O)(c1ccccc1)c1ccccc1 | – | – | – | – | – | – | · | ·
Cc1ncoc1C(=O)NCC1=C(c2ccc3ccccc3c2)C[C@@H]2CC[C@H]1N2Cc1ccco1 | · | · | · | · | – | · | · | ·
Cc1ccc(N2C(=O)NC(=O)/C(=C/C=C/c3ccco3)C2=O)cc1 | – | – | – | 39 | – | ? | – | –
O=C1NC(=O)N(Cc2ccco2)C(=O)/C1=C/C=C/c1ccco1 | – | – | ? | – | – | ? | · | ·
Cc1cc([N+](=O)[O-])c(Cl)cc1NC(=O)C(C)C | – | – | – | – | – | – | · | ·
O=C1c2ccccc2-c2cc3ccccc3cc21 | · | · | · | · | 46 | · | · | ·
SMILES | HCV core dimer | DNA FID counter-1 | PABP polyA inh | HCV NS3 hel inh | PABP1 MLLE inh | eIF4H inh | NS3 helicase cf | DNA FID counter-2 | others
O=C(CCc1ccccc1)N1Cc2cc(N3CCCCC3)ccc2-n2nncc2C1 | · | · | · | · | – | · | · | ·
CCCCN1C(=O)/C(=C/C=C/c2ccco2)C(=O)NC1=S | · | – | 14 | 62 | – | 72 | 57 | –
COc1ccc(CN2C(=O)NC(=O)/C(=C/c3ccoc3)C2=O)cc1 | – | – | ? | 54 | – | ? | – | –
Nc1cncc(C(=O)O)c1 | – | – | – | – | – | 53! | · | ·
CS(=O)(=O)CCN1CC2CCCC(C2)C1 | · | · | · | · | – | · | · | ·
O=C1NC(=O)N(c2ccccc2)C(=O)/C1=C\c1ccc([N+](=O)[O-])s1 | – | – | ? | 41 | · | ? | 50 | – | FID counter DR=–
CCCCN1C(=O)/C(=C\c2ccco2)C(=O)N(CCc2ccccc2)C1=O | – | – | 60 | 38 | – | ? | 69 | –
COc1ccc(CC(=O)Nc2ccc3c(C(F)(F)F)cc(=O)oc3c2)cc1OC | – | – | – | 59 | – | – | – | –
O=C1NC(=S)N(C2CC2)C(=O)/C1=C/c1ccc2c(c1)CCN2CCCCl | – | – | – | – | – | – | · | ·
COC(=O)C1=C(c2ccc(Cl)c(C(F)(F)F)c2)C[C@@H]2CC[C@H]1N2C(=O)NC1CCCCC1 | · | · | · | · | – | · | · | ·
Cc1nc2c(=O)n(C)c(=O)nc-2n(C)n1 | 55 | – | – | – | – | – | · | ·
CC(C)(C)C(=O)N1Cc2cc(-c3ccccc3)ccc2-n2nncc2C1 | · | · | · | · | – | · | · | ·
CC(C)c1ccc(N2C(=O)NC(=O)/C(=C/C=C/c3ccco3)C2=O)cc1 | – | – | – | – | – | ? | · | ·
